High-throughput results: PubChem, several laboratories
Compounds with a hit are over-represented: about 1.4% of the library has one in this group of screens.
Furin inh – human furin inhibition. 220,000 tested, 0.061% active. AID 463115. inhibition, % at 20 µM or 30 µM. P09958. purified furin, fluorogenic substrate cleavage; in the data active = inhibition above about 25%
m-calpain inh – blocks pig calpain II enzyme activity; purified calpain II, fluorogenic peptide substrate, 30 min; inhibition, % at 16 µM; 220,000 tested, 0.37% active;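 active = inhibition above about 50%, limit read from the data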
FXIa inh 1536 – blocks human coagulation factor XIa protease activity | P03951 | purified FXIa, Boc-Glu-Ala-Arg-AMC fluorogenic substrate | inhibition, % at 5 µM | 220,000 tested, 0.14% active;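 active = inhibition of at least 40%; inactive = inhibition below 40%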;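 also: fluorescence of freed AMC excited at 355 nm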
KLK5 inh – kallikrein 5 (human) inhibition. Q9Y337. recombinant hK5, fluorogenic AMC substrate cleavage. inhibition, % at 5 µM. 210,000 tested, 0.59% active. AID 873;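 active = inhibition of 40% or more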
Target sequence (Q9Y337 67-293 limits assumed): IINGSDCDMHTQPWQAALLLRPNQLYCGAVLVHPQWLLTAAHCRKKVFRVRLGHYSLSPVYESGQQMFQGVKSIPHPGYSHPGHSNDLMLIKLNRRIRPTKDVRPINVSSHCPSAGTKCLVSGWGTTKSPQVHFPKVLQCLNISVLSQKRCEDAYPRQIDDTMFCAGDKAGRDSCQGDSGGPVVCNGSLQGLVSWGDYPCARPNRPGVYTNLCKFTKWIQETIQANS
FXIIa inh – blocks human coagulation factor XIIa protease activity. P00748. purified FXIIa, Boc-QGR-AMC fluorogenic substrate, 2 h. inhibition, % at 5 µM. 220,000 tested, 0.3% active. AID 800; in the data active = inhibition above about 40%
thrombin 1536 – blocks human thrombin protease activity | AID 1046 | 220,000 tested, 0.26% active | alpha-thrombin, Boc-VPR-AMC fluorogenic substrate cleavage | inhibition, % at 5 µM | P00734;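 active = inhibition at or above 40%; inactive = inhibition below 40%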
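Test system: human alpha-thrombin; medium: pH 7.5 Tris-saline with Tween 20; times: reaction at room temperature; signal: AMC fluorescence at 355 nm excitation and 460 nm emission; also added: Boc-VPR-AMC substrate, 15 µM final; dosing: one concentration per compound, 5 µM, with 0.2% DMSO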
Numbers stand for hits; 0 = inactive; - = no result given.

SMILES	Furin inh	m-calpain inh	FXIa inh 1536	KLK5 inh	FXIIa inh	thrombin 1536
Cc1ccc2c(c1)CC1(CN2C)C(=O)OC(C)(C)OC1=O	0	0	0	0	0	72.7
CCC(=O)c1ccccc1OCCSc1nc(C)cc(=O)[nH]1	0	0	0	145.7	0	0
O=C(COC(=O)c1ccccc1Br)NCCc1ccc(F)cc1	0	0	0	0	0	0
O=C(NCCNC(=O)c1cc(OCC(F)(F)F)ccc1OCC(F)(F)F)Nc1ccc(OC(F)(F)F)cc1	0	0	0	49	0	0
COc1ccc(S(=O)(=O)N2CCCCCC2)cc1NC(=O)Cc1cc(OC)c(OC)c(OC)c1	0	0	0	0	0	0
CCOc1ccc(S(=O)(=O)N2CCCCC2)c2ccccc12	0	0	0	0	0	0
Cc1nc(N2CCN(Cc3ccc4c(c3)OCO4)CC2)nc2c1C(=O)CC(c1ccco1)C2 (stereo not given)	0	67.3	0	0	0	0
O=C1C2C3C=CC(C3)C2C(=O)N1c1ccc(Cc2ccncc2)cc1 (stereo not given)	0	0	0	0	0	0
Cc1cc(-c2nnc(CCC(=O)N3CCN(Cc4cccc(F)c4)CC3)o2)c(C)o1	0	0	0	0	0	0
CC(=O)c1ccc(NC(=S)NCCc2cccc(Cl)c2)cc1	0	0	0	0	0	0
CC(=O)c1ccc(NC(=O)/C(Cl)=C/c2ccccc2)cc1	0	0	57	0	0	0
O=C1c2ccccc2C(=O)N1/N=C/c1ccc(O)c(O)c1O	0	0	0	45	0	0
CCOC(=O)CCC(=O)NCc1ccc2c(c1)cc(C)n2C	0	0	0	54	0	0
CC(Sc1nnc(-c2ccco2)o1)C(=O)NCCC1=CCCCC1 (stereo not given)	0	0	0	47.4	0	-
CC(=O)N(c1ccccc1)c1nc(/C=C/C(=O)O)cs1	0	0	0	0	0	0
CC(CCc1ccccc1)NC(=O)CSc1cccc[n+]1[O-] (stereo not given)	0	53.2	0	0	0	0
COc1ccccc1-n1c(=S)[nH]c2c(sc(=S)n2-c2ccccc2C)c1=O	0	0	0	0	0	0
COc1ccc(C(=O)NC(=S)NNC(=O)CNC(=O)C2CCCCC2)cc1	0	0	0	0	0	0
CC1=CC2=C(OC1N(C)C)c1cccc3cccc(c13)C2=O (stereo not given)	0	0	0	50.2	0	0
O=C(COC(=O)c1ccccc1Br)Nc1ccc(F)cc1	0	0	0	0	41	0
CC(=O)NC(c1ccc(F)cc1)c1cccnc1 (stereo not given)	0	0	0	49	0	0
Cc1nn(Cc2ccc(C(=O)NN)cc2)c(C)c1Cl	0	0	0	0	0	0
c1ccc(-c2ccc(C(c3ccccc3)n3ccnc3)cc2)cc1 (stereo not given)	0	53	0	0	0	-
O=C(c1cc2ccccc2[nH]1)N1CCOCC1	0	0	0	0	0	48
Cc1ccc(S(=O)(=O)N2CCN(C(=O)C3CCN(C(=O)c4ccccc4C)CC3)CC2)cc1C	0	0	0	0	0	0
SMILES	Furin inh	m-calpain inh	FXIa inh 1536	KLK5 inh	FXIIa inh	thrombin 1536
C/C(=N\OC(=O)NC(C)C)c1sc(-c2ccccc2)nc1C	0	0	0	0	0	0
O=C(O)COCC(=O)Nc1ccccc1-c1ccccc1	0	0	0	0	0	0
O=C(c1ccc(Cl)cc1)C1C2C(=O)N(c3ccccc3)C(=O)C2C2CCCN21 (stereo not given)	0	0	0	0	0	0
CCOC(=O)N1CCN(CC(=O)Nc2sccc2C#N)CC1	0	82	0	0	0	0
COCC(C)N1CC(O)=C(c2nc(-c3ccc(Cl)cc3)cs2)C1=N (stereo not given)	0	0	0	0	0	0
CCNC1=C(Cl)C(=O)c2ccccc2C1=O	0	50	0	0	0	0
COC(=O)C(Nc1ccccc1Cl)(c1cc(C)c(O)c(C)c1)C(F)(F)F (stereo not given)	0	52	0	0	0	0
Cc1ccc(NC(=O)/C(C#N)=C(\N)C(Cl)(Cl)Cl)nc1	0	0	0	0	0	0
CCC(=O)N1CCc2cc(S(=O)(=O)CCC(=O)Nc3ccc(OC)c(OC)c3)ccc21	0	0	0	0	0	0
COc1ccc(C(=O)N2CCSC2=S)cc1OC	0	0	0	0	0	0
CCOc1ccccc1N1CCN(Cc2c(C)n(C)n(-c3ccccc3)c2=O)CC1	0	0	0	0	0	0
O=C(NCc1ccc(F)cc1)c1cc2n(n1)C(C(F)(F)F)CC(C1CC1)N2 (stereo not given)	0	66.3	0	0	0	0
CC1CCCN(C(=O)C2CCCN(S(=O)(=O)c3cccc4nsnc34)C2)C1 (stereo not given)	0	0	0	0	44	0
O=C(O)CSc1nnc(-c2ccco2)o1	0	0	0	0	0	0
COc1cccc(C(=O)N2c3ccccc3Sc3ccccc32)c1	0	52.3	0	0	0	0
CC(Sc1nnc(-c2cc3ccccc3o2)n1-c1ccccc1)C(=O)O (stereo not given)	0	0	0	0	0	47
Cc1cc(C)nc(NC(=O)c2ccc([N+](=O)[O-])o2)n1	0	0	0	0	0	0
Nc1nc2ccccc2n1C(=O)c1ccco1	0	0	0	41.1	0	44.3
COc1ccc(N2C(N)=C(C#N)C(c3cccnc3)C3=C2CC(C)(C)CC3=O)cc1 (stereo not given)	0	0	0	51.2	0	0
CS(=O)(=O)N1CCc2cc(NC(=O)c3ccc(Cl)cc3Cl)ccc21	0	50.4	0	0	0	0
O=C(CNCC1CCCO1)N1CCCc2ccccc21 (stereo not given)	0	0	0	52	0	0
CCC(=O)Nc1cccc(C(=O)/C=C/c2ccc(F)cc2)c1	0	0	0	0	0	0
Cc1cc([N+](=O)[O-])nn1CCCC(=O)Nc1cc(Oc2ccccc2)cc([N+](=O)[O-])c1	0	56	0	0	0	0
COc1cccc(C(=O)Nc2cccc3c2ccc2cccn23)c1	0	0	0	0	0	0
COc1ccc(Nc2c(-c3ccc(C)cc3)nc3cnccn23)cc1	0	74.7	0	0	0	0
SMILES	Furin inh	m-calpain inh	FXIa inh 1536	KLK5 inh	FXIIa inh	thrombin 1536
O=C1c2ccc(Br)cc2C(=O)N1c1ccc(Cc2ccncc2)cc1	0	88.3	0	0	0	0
Cc1ccc(N(C(=O)Cc2cccs2)C(C(=O)NC2CCCC2)c2ccncc2)cc1 (stereo not given)	0	0	0	0	0	0
CCOC(=O)COc1ccccc1/C=C\[N+](=O)[O-]	0	0	0	0	0	0
CN(C)c1cccc(C(=O)OCC(=O)Nc2ccccc2-c2ccccc2)c1	0	0	0	0	0	0
O=C(NCCN1C(=O)C2C3C=CC(C3)C2C1=O)Nc1ccccc1 (stereo not given)	0	0	0	0	107	0
Cc1cc(NC(=O)c2coc(=O)c(Br)c2)ccc1C(C)C	0	0	0	0	0	0
O=C1c2ccccc2C(=O)N1CCCCN(C(=O)c1ccc(Cl)s1)c1ccc(Cl)cc1	0	0	0	0	0	0
Cn1nc(C(=O)Nc2ccc(S(=O)(=O)N3CCCCC3)cc2)c2ccccc2c1=O	0	51	0	0	0	0
O=C(NC(=S)N1CCN(Cc2ccccc2)CC1)c1ccco1	0	0	0	0	0	0
